pIC50: −log10 of the molar value.
How the values were obtained:
[1] = Aqueous solubility of the compound in PBS buffer at pH 7.4; assay type: physicochemical
[2] = Dark toxicity in mouse B16F10 cells assessed as cell viability after 48 hrs by cell counting kit-8 based spectrophotometric analysis; parameters: species or system B16-F10; details: for IC50 at 48 h: mouse, B16F10 cells
In short: (§1)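 CCK-8 dark toxicity. 5×10^3 cells seeded in 10% FBS medium (A375 in DMEM, B16-F10 in RPMI 1640). Exposed to graded compound concentrations for 48 h at 37 °C, kept in the dark. Fresh medium and CCK-8 added for 1.5 h, then absorbance read at 450 nm to give IC50. Ratio is dark IC50 over IC50 under light.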

[3] = Phototoxicity in mouse B16F10 cells assessed as cell viability after 24 hrs followed by irradiation with diode laser at 10 J/cm'2 measured after 24 hrs by cell counting kit-8 based spectrophotometric analysis; assay type: functional, B16-F10
In short: (§2)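 Phototoxicity by CCK-8. Cells loaded with a range of compound concentrations for 24 h at 37 °C, irradiated with a 678 nm diode laser at 10 J/cm², then incubated a further 24 h. Viability read as absorbance at 450 nm after 1.5 h with CCK-8.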

[4] = Ratio of IC50 for dark toxicity to IC50 for phototoxicity in mouse B16F10 cells by cell counting kit-8 based spectrophotometric analysis; parameters: species or system B16-F10; details: for selectivity ratio: B16F10 cells, read-out: Ratio IC50; in short: as §1
[5] = (§3) Dark toxicity in human A375 cells assessed as cell viability after 48 hrs by cell counting kit-8 based spectrophotometric analysis; parameters: species or system A-375; details: human, A375 cells; in short: as §1
A-375 [6] = experiment: Phototoxicity in human A375 cells assessed as cell viability after 24 hrs followed by irradiation with diode laser at 10 J/cm'2 measured after 24 hrs by cell counting kit-8 based spectrophotometric analysis; assay type: functional; in short: as §2
[7] = Ratio of IC50 for dark toxicity to IC50 for phototoxicity in human A375 cells; assay type: cell-based, A-375; details: for selectivity ratio: A375 cells, read-out: Ratio IC50; in short: as §1
B16-F10 = experiment: Phototoxicity in mouse B16F10 cells assessed as reduction in cell surviving fraction by irradiation with diode laser at 10 J/cm'2 after 24 hrs by cell counting kit-8 based spectrophotometric analysis; assay type: functional
In short: (§4)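 Survival fraction after PDT. Cells held 24 h at 2 µM or 0.2 µM, irradiated at 678 nm with 10 J/cm², then cultured another 24 h. Viability measured by CCK-8 at 450 nm.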

A-375 [8] = experiment: Phototoxicity in human A375 cells assessed as reduction in cell surviving fraction by irradiation with diode laser at 10 J/cm'2 after 24 hrs by cell counting kit-8 based spectrophotometric analysis; assay type: functional; in short: as §4
[9] = Dark toxicity in mouse B16F10 cells assessed as reduction in cell surviving fraction at 50 to 300 uM after 48 hrs by cell counting kit-8 based spectrophotometric analysis; details: b16-f10, 48 h
In short: (§5)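 Survival fraction measured in the dark by CCK-8 after 48 h exposure at 37 °C to 300 µM or 50 µM. Cells were in 10% FBS medium (A375 in DMEM, B16-F10 in RPMI 1640). Viability read as absorbance at 450 nm after 1.5 h with CCK-8.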

A-375 [10] = experiment: Dark toxicity in human A375 cells assessed as reduction in cell surviving fraction at 50 to 300 uM after 48 hrs by cell counting kit-8 based spectrophotometric analysis; details: a-375, 48 h; in short: as §5
A-375 [11] = experiment: as §3; details: a-375; in short: as §1
[12] = Dark toxicity in mouse B16F10 cells assessed as cell viability after 48 hrs by MTT assay; assay type: cell-based, B16-F10; details: b16-f10
In short: (§6)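 B16-F10 cells in RPMI 1640 with 10% FBS. Dark arm: compound for 48 h. Light arm: compound for 24 h, then 678 nm diode laser at 10 J/cm², then a further 24 h. Read-out by MTT for 4 h, formazan dissolved in DMSO, absorbance at 490 nm. Ratio is dark IC50 over light IC50.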

[13] = Phototoxicity in mouse B16F10 cells assessed as cell viability after 24 hrs followed by irradiation with diode laser at 10 J/cm'2 measured after 24 hrs by MTT assay; assay type: functional, cell-based, B16-F10; details: b16-f10; in short: as §6
[14] = Ratio of IC50 for dark toxicity to IC50 for phototoxicity in mouse B16F10 cells by MTT assay; assay type: cell-based, B16-F10; details: b16-f10; in short: as §6
[15] = Mus musculus, B16-F10, light or radiation study, 24 h
[16] = Homo sapiens, A-375, light or radiation study, 24 h

| Molecule | solubility [1] [µM] | IC50 at 48 h [2] [µM] | pIC50 [3, 15] | selectivity ratio [4] | IC50 at 48 h [5] [µM] | pIC50 (A-375 [6]; [16]) | selectivity ratio [7] | Activity (B16-F10) | Activity (A-375 [8]) | Activity [9] | Activity (A-375 [10]) | pIC50 ([2]; b16-f10) | pIC50 ([3]; b16-f10) | Ratio IC50 ([4]; b16-f10) | pIC50 (A-375 [11]) | pIC50 (A-375 [6]; a-375) | Ratio IC50 ([7]; a-375) | pIC50 [12] | pIC50 [13] | Ratio IC50 [14] |
| --- | --- | --- | --- | --- | --- | --- | --- | --- | --- | --- | --- | --- | --- | --- | --- | --- | --- | --- | --- | --- |
| C=Cc1c(C)c2cc3nc(c(C(=O)OC)c4[nH]c(cc5nc(cc1[nH]2)C(C)=C5CC)c(C)c4C(=O)OC)[C@@H](CCC(=O)O)[C@@H]3C | < 1.6 | 15.7 | 6.52 | 52.2 | 31.3 | 6.28 | 60.2 | – | – | – | – | – | – | – | – | – | – | – | – | – |
| CCC1=C(C)c2cc3[nH]c(cc4nc(c(C(=O)OC)c5[nH]c(cc1n2)c(C)c5C(=O)OC)C(CCC(=O)N[C@@H](CCC(=O)O)C(=O)O)=C4C)[C@@]1(C)C3=CC=C(C(=O)OC)[C@H]1C(=O)OC | – | 224 | 5.39 | 55.3 | 286 | 5.15 | 40.3 | – | – | – | – | – | – | – | – | – | – | – | – | – |
| C=Cc1c(C)c2cc3nc(c(C(=O)OC)c4[nH]c(cc5nc(cc1[nH]2)C(C)=C5CC)c(C)c4C(=O)OC)[C@@H](CCC(=O)N[C@@H](CCC(=O)O)C(=O)O)[C@@H]3C | – | 284 | 5.91 | 233 | > 300 | 5.81 | > 195 | Dose-dependent effect | Dose-dependent effect | Non-toxic | Non-toxic | – | – | – | – | – | – | – | – | – |
| VERTEPORFIN | – | – | – | – | – | – | – | – | – | – | – | 4.60 | 5.92 | 20.77 | 4.44 | 5.69 | 17.64 | 4.60 | 5.97 | 23.39 |
